Assay results from different studies.
Lines come from different studies, so protocols differ.
Target: Ephrin type-A receptor 5 (EPHA5, Homo sapiens, UniProt P54756)

CN(C)c1nccc(-c2cnn3ncccc23)n1
remaining binding (binding; 1 µM): 100%

CC1=C(C#N)[C@@H](c2ccc3[nH]nc(C)c3c2)C(C#N)=C(c2ccc(Cl)cc2)N1
remaining binding (cell-free assay, competition with immobilised ligand; 1 µM): 100%

O=C(c1ccc(Nc2ncc(Cl)c(-c3ccc(Cl)s3)n2)cc1)N1CCC(N2CCCC2)CC1
remaining binding (binding, competition with immobilised ligand; 1 µM): 98%

N[C@@H]1CCN(c2nccc(-c3cnn4ncccc34)n2)C1
remaining binding (binding; 1 µM): 100%

CNC(=O)Nc1ccc2c(c1)[C@@]1(CC2)OC(=O)N(CC(=O)N(Cc2ccc(F)cc2)[C@@H](C)C(F)(F)F)C1=O
remaining binding (cell-free assay, competition with immobilised ligand; 1 µM): 94%

COc1ncc2cc3ccccc3nc2c1C#N
remaining binding (cell-free assay, competition with immobilised ligand; 5 µM): 99%

CCC(=N\O)/C(C)=C/c1ccc(F)cc1
remaining binding (cell-free assay, competition with immobilised ligand; 1 µM): 64%

CC1CCCN1c1nccc(-c2cnn3ncccc23)n1 (centres unmarked)
remaining binding (binding; 1 µM): 100%

COc1cnc(Nc2cccc(S(N)(=O)=O)c2)nc1N1CCN(c2ccccc2)CC1
remaining binding (binding, competition with immobilised ligand; 1 µM): 100%

O=C(NCCCN1CCOCC1)c1ccc(Nc2nccc(-c3cc4ccccc4s3)n2)cc1
remaining binding (binding, competition with immobilised ligand; 1 µM): 88%

CC1=C(C#N)C(c2ccc3c(c2)c(NC(=O)c2ccccc2C)nn3C)C(C#N)=C(C)N1
remaining binding (cell-free assay, competition with immobilised ligand; 1 µM): 77%

F[C@@H]1CCN(c2nccc(-c3cnn4ncccc34)n2)C1
remaining binding (binding; 1 µM): 100%

O=C(Nc1c[nH]nc1C(=O)NC1CCNCC1)c1cc(F)cc(F)c1
remaining binding (binding, competition with immobilised ligand; 1 µM): 100%

C[C@H]1CCN(c2nccc(-c3cnn4ncccc34)n2)C1
remaining binding (binding; 1 µM): 95%

CC(=O)Nc1c(C(C)=O)c(=O)n(C)c2nc(-c3ccc(Cl)cc3Cl)c(-c3ccc(Cl)cc3)cc12
remaining binding (cell-free assay, competition with immobilised ligand; 1 µM): 100%

O=C(c1ccc(Nc2ncc(Cl)c(-c3cc4ccccc4s3)n2)cc1)N1CCC(N2CCCC2)CC1
remaining binding (binding, competition with immobilised ligand; 1 µM): 86%

CNC(=O)[C@@H]1CC[C@@H](n2c(-c3ccc4cnccc4c3)nc3ccc(C(=O)NCc4cccc(C(N)=O)c4)cc32)C1
remaining binding (binding, competition with immobilised ligand; 1 µM): 100%

CN(C)c1ncc(F)c(-c2cnn3ncccc23)n1
remaining binding (binding; 1 µM): 100%

Cc1cc(C)c(-n2ccn3nc(-c4cccnc4)cc23)cc1NC(=O)c1cc(C#N)cc(S(F)(F)(F)(F)F)c1
remaining binding (cell-free assay, competition with immobilised ligand; 0.1 µM): 92.4%

FC(F)(F)Oc1cccc(-c2cnc3ccc(-c4ccncc4)nn23)c1
remaining binding (cell-free assay, competition with immobilised ligand; 5 µM): 90%
